Source: ChEMBL document CHEMBL3792331, “Identification and synthesis of potent and selective pyridyl-isoxazole based agonists of sphingosine-1-phosphate 1 (S1P1)” (Bioorg Med Chem Lett, 2016)

How the values were obtained:
[1] = Oral bioavailability in cynomolgus monkey at 1 mg/kg; assay type: ADME, organism-based, Macaca fascicularis; conditions: in vivo
Mus musculus [2] = test: Ratio of Cmax to Cmin in mouse at 5 mg/kg, po; assay type: ADME, organism-based; conditions: in vivo
Mus musculus [3] = test: Clearance in mouse at 2 mg/kg, iv relative to hepatic blood flow; assay type: ADME, organism-based, Liver; conditions: in vivo
[4] = Half life in dog at 1 mg/kg, iv; assay type: ADME, organism-based, Canis lupus familiaris; conditions: in vivo
[5] = Stability in mouse liver microsomes assessed as compound remaining; assay type: ADME
Cynomolgus monkey [6] = test: Clearance in cynomolgus monkey at 1 mg/kg, iv relative to hepatic blood flow; assay type: ADME, organism-based, Macaca fascicularis, Liver; conditions: in vivo
Plasma = test: Ratio of plasma concentration Lewis rat at 1 mg/kg, po after 4 hrs to plasma concentration Lewis rat at 1 mg/kg, po after 24 hrs; assay type: ADME, organism-based; conditions: in vivo
Method in brief: (§1)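 Lewis rats given 1.0 mg/kg orally as solution or suspension in vehicle. Plasma drug concentration measured in blood drawn at 4 h and 24 h; 4 h/24 h ratio taken from these values.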

[7] = Protein binding in human plasma; assay type: ADME, cell-free; conditions: read-out: PPB (converted)
Cytochrome P450 2D6 = Cytochrome P450 2D6 (Homo sapiens, UniProt P10635); test: Inhibition of CYP2D6 (unknown origin); assay type: ADME
Sequence of Cytochrome P450 2D6 (P10635 whole entry): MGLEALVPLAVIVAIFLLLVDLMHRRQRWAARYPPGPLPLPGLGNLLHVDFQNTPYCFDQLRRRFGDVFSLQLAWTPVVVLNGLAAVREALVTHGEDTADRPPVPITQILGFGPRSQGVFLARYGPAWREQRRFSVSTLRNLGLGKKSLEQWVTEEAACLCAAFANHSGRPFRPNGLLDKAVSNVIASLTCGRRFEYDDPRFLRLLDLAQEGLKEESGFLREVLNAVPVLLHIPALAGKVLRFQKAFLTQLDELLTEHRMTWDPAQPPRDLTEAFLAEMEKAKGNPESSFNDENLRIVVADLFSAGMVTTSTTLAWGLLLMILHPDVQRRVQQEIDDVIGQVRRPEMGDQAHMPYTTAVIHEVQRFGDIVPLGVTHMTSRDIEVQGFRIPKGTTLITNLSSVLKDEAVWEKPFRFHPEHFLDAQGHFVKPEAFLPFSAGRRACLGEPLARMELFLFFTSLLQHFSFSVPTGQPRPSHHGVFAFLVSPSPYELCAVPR

[8] = Protein binding in rat plasma; assay type: ADME, cell-free; conditions: read-out: PPB (converted)
[9] = Half life in mouse at 2 mg/kg, iv; assay type: ADME, organism-based; conditions: in vivo
[10] = Clearance in mouse at 2 mg/kg, iv; assay type: ADME, organism-based; conditions: in vivo
Rattus norvegicus [11] = test: Reduction in circulating lymphocytes in Lewis rat at 1 mg/kg, po after 4 hrs; assay type: functional
Method in brief: (§2)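 Healthy Lewis rats dosed orally with test article as solution or suspension in vehicle, or vehicle alone. Blood drawn at 4 h and 24 h. Circulating lymphocyte percentage measured by hematology analyzer, expressed as reduction versus the vehicle group. Group average, n = 3–4.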

Homo sapiens [12] = species: Homo sapiens; test: Inhibition of potassium channel (unknown origin) at 10 uM by patch clamp assay
Rattus norvegicus [13] = test: Ratio of Cmax to Cmin in rat at 5 mg/kg, po; assay type: ADME, organism-based; conditions: in vivo
Canis familiaris = test: Clearance in dog at 1 mg/kg, iv relative to hepatic blood flow; assay type: ADME, organism-based, Canis lupus familiaris, Liver; conditions: in vivo
[14] = Protein binding in dog plasma; assay type: ADME, cell-free, Canis lupus familiaris; conditions: read-out: PPB (converted)
Salmonella typhimurium = test: Mutagenicity in Salmonella typhimurium; assay type: toxicity, organism-based; conditions: salmonella enterica subsp. enterica serovar typhimurium
Rattus norvegicus [15] = test: Reduction in circulating lymphocytes in Lewis rat at 1 mg/kg, po after 24 hrs; assay type: functional; method in brief: as §2
[16] = Protein binding in mouse plasma; assay type: ADME, cell-free; conditions: read-out: PPB (converted)
Cytochrome P450 2B6 = target: T1, Cytochrome P450 2B6 (Homo sapiens, UniProt P20813); test: Inhibition of CYP2B6 (unknown origin); assay type: ADME
T1 sequence (P20813 whole entry): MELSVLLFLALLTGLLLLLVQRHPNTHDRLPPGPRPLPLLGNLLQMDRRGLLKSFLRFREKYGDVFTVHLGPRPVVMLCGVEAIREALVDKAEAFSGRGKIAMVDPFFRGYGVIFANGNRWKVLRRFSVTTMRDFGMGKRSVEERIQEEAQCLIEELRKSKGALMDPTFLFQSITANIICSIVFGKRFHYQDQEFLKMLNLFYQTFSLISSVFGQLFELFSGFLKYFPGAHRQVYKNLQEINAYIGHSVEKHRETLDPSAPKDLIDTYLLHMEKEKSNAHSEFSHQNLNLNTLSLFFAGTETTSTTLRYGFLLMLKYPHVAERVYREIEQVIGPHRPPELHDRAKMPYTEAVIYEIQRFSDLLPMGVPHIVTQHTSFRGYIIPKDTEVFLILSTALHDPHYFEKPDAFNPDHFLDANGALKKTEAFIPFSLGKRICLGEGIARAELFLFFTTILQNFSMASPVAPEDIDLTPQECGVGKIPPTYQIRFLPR

[17] = Plasma concentration Lewis rat at 1 mg/kg, po after 24 hrs; assay type: ADME, organism-based; method in brief: as §1
[18] = Plasma concentration Lewis rat at 1 mg/kg, po after 4 hrs; assay type: ADME, organism-based; method in brief: as §1
Cynomolgus monkey [19] = test: Ratio of Cmax to Cmin in cynomolgus monkey at 1 mg/kg, po; assay type: ADME, organism-based, Macaca fascicularis; conditions: in vivo
Homo sapiens [20] = species: Homo sapiens; test: Inhibition of sodium channel (unknown origin) at 10 uM under 1 and 4 Hz condition by patch clamp assay
[21] = Half life in cynomolgus monkey at 1 mg/kg, iv; assay type: ADME, organism-based, Macaca fascicularis; conditions: in vivo
Rattus norvegicus [22] = test: Clearance in rat at 2 mg/kg, iv relative to hepatic blood flow; assay type: ADME, organism-based, Liver; conditions: in vivo
[23] = Volume of distribution at steady state in mouse at 2 mg/kg, iv; assay type: ADME, organism-based; conditions: in vivo, read-out: Vdss
Method in brief: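 Multi-species pharmacokinetic study with separate iv and oral dosing arms. Steady-state volume of distribution was taken from the iv arm: 2 mg/kg in mouse and rat, 1 mg/kg in cynomolgus monkey and dog. Oral doses in the same study were 5 mg/kg in mouse and rat and 1 mg/kg in monkey and dog.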

- bioavailability [1]: 12%
- Ratio (Mus musculus [2]): 2.8
- CL (Mus musculus [3]): < 1%
- half-life [4]: 6.1 h
- Stability [5]: 100%
- CL (Cynomolgus monkey [6]): 32%
- Ratio (Plasma): 47
- fraction unbound [7]: 0.005
- IC50 (Cytochrome P450 2D6): > 40 µM
- fraction unbound [8]: 0.024
- half-life [9]: 4.5 h
- clearance [10]: 0.3 mL/min/kg
- inhibition (Homo sapiens [12]): 12%
- Ratio (Rattus norvegicus [13]): 26
- CL (Canis familiaris): 8.4%
- fraction unbound [14]: 0.274
- fraction unbound [16]: 0.006
- IC50 (Cytochrome P450 2B6): > 40 µM
- concentration at 24 h [17]: 54 nM
- concentration at 4 h [18]: 2510 nM
- Ratio (Cynomolgus monkey [19]): > 400
- inhibition (Homo sapiens [20]): < 5%
- half-life [21]: 1.1 h
- CL (Rattus norvegicus [22]): 1.4%
- Vd [23]: 0.1 L/kg
Compound: O=C(O)C1CN(Cc2ccc(-c3noc(-c4onc(-c5ccccn5)c4C(F)(F)F)n3)cc2)C1
- inhibition in vivo at 1 mg/kg (Rattus norvegicus [11]): 85%
- Activity (Salmonella typhimurium): Non-toxic
- inhibition in vivo at 1 mg/kg (Rattus norvegicus [15]): 80%
